Screening results as filed in PubChem.
LMPTP block – LMPTP phosphatase inhibitors, primary screen, biochemical, fluorescence intensity, uHTS; 360,000 tested, 0.22% active; recombinant LMPTP-A, OMFP fluorogenic substrate; inhibition, % at 20 µM;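 active means compounds that cut the enzyme signal by at least half of the control window in the single-dose screen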;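 further: plate controls were DMSO wells with enzyme plus substrate for no effect and substrate without enzyme for full effect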
Target sequence (P24666 whole entry, looked up): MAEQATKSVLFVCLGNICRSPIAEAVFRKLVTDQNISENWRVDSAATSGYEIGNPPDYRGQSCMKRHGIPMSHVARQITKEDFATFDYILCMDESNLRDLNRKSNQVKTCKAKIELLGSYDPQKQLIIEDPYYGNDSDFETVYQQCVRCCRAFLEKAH
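Material: LMPTP-A; amount: 0.625 nM enzyme; doses: single 20 µM dose; times: reaction 50 min, room temperature, dark; technique: fluorescence intensity of OMFP turnover product; benchmarks: no-enzyme and uninhibited controls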
STEP block – STEP phosphatase inhibitors, primary screen, biochemical, fluorescence intensity, uHTS. Tyrosine-protein phosphatase non-receptor type 5 (Homo sapiens), P54829. recombinant STEP, OMFP fluorogenic substrate. inhibition, % at 20 µM. 360,000 tested, 0.25% active. AID 588621, 2011;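 active means inhibition at 20 µM, scaled per plate between control wells, above about 37%, limit read from the data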;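 further: 0% = DMSO with enzyme and substrate and 100% = substrate only without enzyme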
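material = STEP tyrosine phosphatase | reagent = fluorogenic phosphatase substrate OMFP at 25 µM final | doses = single compound dose of 20 µM, 1% DMSO final | schedule = 20 min reaction, room temperature, in the dark | measured by = fluorescence, 480/540 nm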
Scp-1 inhibitor – Scp-1 phosphatase inhibitors, primary screen, biochemical, colorimetric, uHTS; Recombinant Scp1, phosphopeptide, malachite green phosphate absorbance; 340,000 tested, 0.88% active; inhibition, % at 20 µM; Carboxy-terminal domain RNA polymerase II polypeptide A small phosphatase 1 (Homo …;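 active means inhibition above about 50% at 20 µM, limit read from the data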;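 further: plate controls were DMSO wells with enzyme for no effect and wells lacking enzyme for full effect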
Target sequence (Q9GZU7 76-261 limits assumed): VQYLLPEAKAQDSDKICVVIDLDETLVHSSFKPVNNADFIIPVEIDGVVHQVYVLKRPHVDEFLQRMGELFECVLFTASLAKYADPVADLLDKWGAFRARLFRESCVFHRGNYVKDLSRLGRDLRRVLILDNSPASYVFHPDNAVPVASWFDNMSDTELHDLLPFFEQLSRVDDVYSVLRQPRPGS
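Times: enzyme reaction 45 min at room temperature, colour 5 min, stabilisation 30 min. Material: SCP-1 catalytic fragment, aa 76-261. Medium: Acidic Tris acetate buffer with magnesium and detergent. Signal: colorimetric free-phosphate detection, absorbance 630 nm. Read-out basis: % inhibition of SCP-1 phosphate liberation. Reagent: Phosphorylated 17-residue peptide substrate.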
NadD block – inhibitors of S. aureus NadD, primary screen, biochemical, colorimetric, uHTS; Nicotinate-nucleotide adenylyltransferase NadD (Staphylococcus aureus N315); purified NadD enzyme, colorimetric absorbance read-out; inhibition, % at 20 µM; 360,000 tested, 0.78% active; in the data active means inhibition above about 26%
SUMO1-SIM PPI – modulators of SUMO1 protein-protein interactions, primary screen, biochemical, uHTS; SUMO1 binding to a labelled peptide, TR-FRET, 1 h; inhibition, % at 20 µM; 360,000 tested, 0.33% active; AID 602429, 2012; in the data active means inhibition above about 37%
Target sequence (P63165 whole entry, looked up): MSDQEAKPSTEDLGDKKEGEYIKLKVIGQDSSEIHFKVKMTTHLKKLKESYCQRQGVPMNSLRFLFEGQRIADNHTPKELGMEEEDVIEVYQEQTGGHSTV
DNMT1 inh – human DNMT1 methyltransferase inhibitors, primary screen, biochemical, molecular beacon, fluorescence, HinP1I cleavage, uHTS; DNA (cytosine-5)-methyltransferase 1 (Homo sapiens), P26358; inhibition (reported as % activation of signal), % at 10 µM; 360,000 tested, 0.83% active; in the data active means inhibition above about 50%
DNMT1 interf DR – spectral interference with molecular beacon fluorescence, dose response, artefact control for DNMT1 inhibitor project, biochemical, fluorescent molecular beacon; shares compounds with DNMT1 inh; spectral interference counter-screen; IC50, µM; 200 tested, under 10 active; call rule not given here
DNMT1 confirm – DNMT1 methyltransferase inhibitor retest, confirmation, biochemical, molecular beacon, fluorescence, single concentration; 2,300 tested, 8% active; shares compounds with DNMT1 inh; inhibition, % at 10 µM; DNMT1 molecular beacon HinP1I cleavage; AID 602385, 2012;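 active means average inhibition of at least 30% in the single-concentration confirmation test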
Beacon interf – counter-screen for DNMT1 inhibitors: spectral interference | shares compounds with DNMT1 inh | DNMT1 molecular beacon spectral interference counterscreen, fluorescence 485/520 | activation (fluorescence interference), % at 10 µM | 2,300 tested, 1% active;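 active means activation of at least 30% at 10 µM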;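 further: DNMT1 catalytic domain with a HinP1I cleavage step and a FAM/dabcyl DNA beacon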
The depositor's hits bear a star; nt = not tested or not shown. Compounds with a hit are over-represented: about 2.4% of the library has one in this group of screens.

SMILES	LMPTP block	STEP block	Scp-1 inhibitor	NadD block	SUMO1-SIM PPI	DNMT1 inh	DNMT1 confirm	Beacon interf	others
CC(=O)c1cccc(NC(=O)N2C3CCCC2CC(NC(=O)C2CC2)C3)c1 (stereo unspecified)	-2	-1	4	-1	-2	2	nt	nt
O=C(COC(=O)c1cnccn1)Nc1cc(S(=O)(=O)N2CCOCC2)ccc1Cl	1	-1	3	1	12	3	nt	nt
N#Cc1c(NCCN)nc(NCc2ccccc2)c2c1CCN(Cc1ccccc1)C2	27	2	22	30*	0	77*	3	-2
COc1ccc2c(C)cc3n[nH]c(=S)n3c2c1	4	-2	3	3	-5	-1	nt	nt
Cc1cn([C@H]2C[C@H](O)[C@@H](CCC(=O)NCCc3cccs3)O2)c(=O)[nH]c1=O	-2	-3	nt	-5	1	9	nt	nt
COc1cc(/C=C2\SC(=O)N(CC(=O)Nc3ccc(C)cc3)C2=O)cc(Cl)c1OCC(=O)O	84*	98*	26	25	47*	90*	3	6
O=C(NC(=S)Nc1cccc(C(F)(F)F)c1)c1csnn1	1	-2	-10	-4	0	-3	nt	nt
Nc1nnnn1/N=C/c1ccccc1OCc1ccc(Cl)cc1	1	2	7	0	-1	3	nt	nt
O=C(OCCc1cc2ccccc2c(=O)o1)c1ccc2c(c1)OCO2	17	1	-4	-8	8	71*	1	1
COc1cccc(C(=O)NNC(=O)c2ccc(NS(=O)(=O)c3cccs3)cc2)c1OC	-1	-1	-3	0	8	1	nt	nt
Cc1ccc(C)n1-c1sc2c(c1C(=O)O)CCCC2	0	5	43	10	7	97*	11	-2
CCOc1cccc2cc(C(=O)NCc3cccnc3)c(=O)oc12	-2	-5	-2	1	-21	4	nt	nt
Nc1ccccc1Nc1ccc([N+](=O)[O-])cc1[N+](=O)[O-]	1	-3	-7	-1	-24	46	nt	nt
CC(=O)OCCn1c(C)[n+](CCOC(C)=O)c2cc(Cl)c(Cl)cc21	-1	2	10	10	2	-1	nt	nt
C/C(=N\NC(=O)c1cc(O)cc(O)c1)c1ccc(NC(=O)Cc2ccccc2)cc1	69*	98*	87*	16	78*	85*	51*	-2	DNMT1 interf DR=>99
CCc1ccc([C@H]2C(C(=O)O)=C[C@@H](CC)N2S(=O)(=O)c2ccc(C)cc2)cc1	-2	2	8	-1	2	74*	4	1
Cc1cc(=O)oc2c3c(cc(OCC(=O)NC(Cc4ccc(Cl)cc4)C(=O)O)c12)OC(C)(C)CC3 (stereo unspecified)	-1	-2	4	4	15	98*	1	0
Clc1nc2ccccc2cc1/C=N/Nc1nc2ccccc2[nH]1	5	6	-10	10	-9	55*	2	-7
CCOCCCn1c(=O)c(NC(=O)c2ccc(OCC)cc2)c2n(c1=S)CCCCC2	-2	-2	10	-7	-3	-1	nt	nt
CCOC(=O)N/N=C(\C)c1ccc(OC(F)F)cc1OC(F)F	-1	-4	-2	-5	1	0	nt	nt
O=C(CCc1ccc(S(=O)(=O)N2CCOCC2)cc1)OCc1nc2ccccc2s1	-1	-1	-2	3	2	99*	8	8
O=C(N/N=C/c1ccc2c(c1)OCO2)/C(=C/c1ccc2c(c1)OCO2)NC(=O)c1ccccc1	4	3	-4	18	-3	1	nt	nt
Oc1ccc(/C=N/N2CCN(C3c4ccccc4-c4ccccc43)CC2)c(O)c1	3	0	-3	11	-4	-16	nt	nt
CCN(C(=O)c1cc2c(=O)[nH]c3ccc(C)cc3c2s1)c1ccccc1F	-2	3	3	-6	18	63*	-1	-2
Cc1c(NC(=O)COC(=O)c2ccc(O)cc2)c(=O)n(-c2ccccc2)n1C	-1	0	-3	3	2	7	nt	nt
SMILES	LMPTP block	STEP block	Scp-1 inhibitor	NadD block	SUMO1-SIM PPI	DNMT1 inh	DNMT1 confirm	Beacon interf	others
CCN(C(=O)c1cc2c(=O)[nH]c3ccc(C)cc3c2s1)c1ccccc1C	-1	9	-9	-10	-1	18	nt	nt
NC(=S)N/N=C/c1coc2c(ccc3ccccc32)c1=O	16	-2	-6	16	2	55*	2	-7
Clc1ccc2c(N/N=C/c3ccccc3Br)ccnc2c1	12	7	6	15	-2	28	nt	nt
CCCCOc1ccc(S(=O)(=O)NC(=O)NCc2ccc(OCCC)cc2)cc1	0	1	4	8	7	0	nt	nt
CCOc1cc2c(C#N)c(N(CC)CC)nc(N)c2c(N)n1	20	8	2	4	49*	85*	6	6
COc1ccc([C@@H]2C[C@H](c3ccccc3)Oc3cc(C)cc(C)c32)cc1	3	0	-9	-5	3	5	nt	nt
Clc1ccc2c(N/N=C/c3cccc(Br)c3)ccnc2c1	3	6	-17	16	1	80*	4	3
CC(C)(C)OC(=O)NCc1ccc(NC(=O)c2nc[nH]c2C(=O)NCCCNC(=O)c2[nH]cnc2C(=O)Nc2ccc(CNC(=O)OC(C)(C)C)cc2)cc1	-4	-4	1	17	2	60*	1	-2
Cc1ccc(CN2C(=O)CCC2C(=O)NCc2ccc3c(c2)OCO3)cc1 (stereo unspecified)	1	-3	-5	-1	1	91*	-1	4
COc1ccc(C(=O)c2sc(Nc3ccccc3)nc2N)cc1	2	2	-2	-2	-4	89*	2	5
COc1ccc(CCNC(=O)c2ccc3nc(N4CCCCC4)sc3c2)cc1OC	0	3	-2	-5	3	-4	nt	nt
CCOC(=O)/C=c1/s/c(=C/c2ccc3cc(OC)ccc3c2)c(=O)n1CC(=O)NCc1ccc2c(c1)OCO2	2	-5	-10	27	13	54*	1	4
